Data from ChEMBL document CHEMBL1133434, “Novel retinoic acid receptor alpha agonists: syntheses and evaluation of pyrazole derivatives” (Bioorg Med Chem Lett, 2000).

What was measured:
[1] = molecular target: T1, Retinoic acid receptor beta (Homo sapiens) (UniProt P10826); experiment: Inhibition of [3H]ATRA-Hl60 binding to Retinoic acid receptor beta relative to ATRA; Not detectable
T1 sequence (whole entry): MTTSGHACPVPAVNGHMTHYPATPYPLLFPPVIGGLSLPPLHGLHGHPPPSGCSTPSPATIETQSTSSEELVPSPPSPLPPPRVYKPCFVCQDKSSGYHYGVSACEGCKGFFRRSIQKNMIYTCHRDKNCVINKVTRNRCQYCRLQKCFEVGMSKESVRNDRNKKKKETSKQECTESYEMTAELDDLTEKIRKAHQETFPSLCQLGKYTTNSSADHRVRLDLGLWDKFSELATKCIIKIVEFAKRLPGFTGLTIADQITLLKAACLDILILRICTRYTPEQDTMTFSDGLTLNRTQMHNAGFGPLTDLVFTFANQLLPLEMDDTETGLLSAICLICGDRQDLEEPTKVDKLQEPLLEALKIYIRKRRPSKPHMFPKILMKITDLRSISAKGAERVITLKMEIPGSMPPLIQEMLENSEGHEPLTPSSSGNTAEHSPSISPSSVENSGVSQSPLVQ
How it was run: (§1)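 Competitive binding at individual RAR subtypes, run with [3H]ATRA as radioligand. Affinity is given as IC50 relative to that of ATRA.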

[2] = molecular target: T1, Retinoic acid receptor beta (Homo sapiens); experiment: Relative transcriptional activation in CV-1 cells expressing RAR beta receptor compared to ATRA; format: functional, cell-based; conditions: Cercopithecidae
[3] = molecular target: T2, Retinoic acid receptor gamma (Homo sapiens) (UniProt P13631); experiment: Inhibition of [3H]ATRA-Hl60 binding to Retinoic acid receptor gamma relative to ATRA; Not detectable; how it was run: as §1
T2 sequence (whole entry): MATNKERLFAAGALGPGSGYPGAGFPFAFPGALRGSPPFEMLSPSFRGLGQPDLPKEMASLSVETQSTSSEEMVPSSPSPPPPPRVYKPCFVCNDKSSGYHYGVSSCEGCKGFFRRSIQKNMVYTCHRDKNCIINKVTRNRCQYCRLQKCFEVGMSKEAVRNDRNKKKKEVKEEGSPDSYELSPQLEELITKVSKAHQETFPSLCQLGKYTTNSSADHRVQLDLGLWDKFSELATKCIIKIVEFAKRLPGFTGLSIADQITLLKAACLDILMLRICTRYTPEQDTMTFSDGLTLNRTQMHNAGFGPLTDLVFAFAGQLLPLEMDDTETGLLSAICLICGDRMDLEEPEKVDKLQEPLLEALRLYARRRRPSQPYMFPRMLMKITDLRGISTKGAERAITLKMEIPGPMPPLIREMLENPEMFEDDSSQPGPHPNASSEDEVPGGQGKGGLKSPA

HL-60 = experiment: Effective dose for induction of HL-60 cell differentiation; format: functional, Homo sapiens
How it was run: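 HL-60 cells treated with retinoid. Differentiation scored by the CD11b marker. Activity expressed relative to ATRA, as EC30/ATRA EC30.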

[4] = molecular target: T2, Retinoic acid receptor gamma (Homo sapiens); experiment: Relative transcriptional activation in CV-1 cells expressing RAR gamma receptor compared to ATRA; format: functional, cell-based; conditions: Cercopithecidae
[5] = molecular target: T3, Retinoic acid receptor alpha (Homo sapiens) (UniProt P10276); experiment: Relative transcriptional activation in CV-1 cells expressing RAR alpha receptor compared to ATRA; format: functional, cell-based; conditions: Cercopithecidae
T3 sequence (whole entry): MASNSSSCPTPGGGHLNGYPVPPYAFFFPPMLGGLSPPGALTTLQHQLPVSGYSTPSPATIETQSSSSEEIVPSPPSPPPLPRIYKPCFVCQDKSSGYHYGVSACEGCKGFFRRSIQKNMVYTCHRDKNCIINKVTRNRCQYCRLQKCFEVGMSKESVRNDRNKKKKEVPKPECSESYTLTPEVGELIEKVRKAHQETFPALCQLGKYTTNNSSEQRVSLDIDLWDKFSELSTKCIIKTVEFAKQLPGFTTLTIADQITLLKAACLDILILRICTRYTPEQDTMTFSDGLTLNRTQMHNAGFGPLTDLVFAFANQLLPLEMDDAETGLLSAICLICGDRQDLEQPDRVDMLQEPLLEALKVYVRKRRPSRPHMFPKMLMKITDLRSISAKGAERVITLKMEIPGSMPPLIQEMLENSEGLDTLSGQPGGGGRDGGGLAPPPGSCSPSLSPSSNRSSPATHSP

[6] = molecular target: T1, Retinoic acid receptor beta (Homo sapiens); experiment: Relative transcriptional activation in CV-1 cells expressing RAR beta receptor compared to ATRA; Not detectable; format: functional, cell-based; conditions: Cercopithecidae
[7] = molecular target: T2, Retinoic acid receptor gamma (Homo sapiens); experiment: Relative transcriptional activation in CV-1 cells expressing RAR gamma receptor compared to ATRA; Not detectable; format: functional, cell-based; conditions: Cercopithecidae
[8] = molecular target: T3, Retinoic acid receptor alpha (Homo sapiens); experiment: Relative transcriptional activation in CV-1 cells expressing RAR alpha receptor compared to ATRA; Not detectable; format: functional, cell-based; conditions: Cercopithecidae
[9] = molecular target: T2, Retinoic acid receptor gamma (Homo sapiens); experiment: Inhibition of [3H]ATRA-Hl60 binding to Retinoic acid receptor gamma relative to ATRA; how it was run: as §1
[10] = molecular target: T1, Retinoic acid receptor beta (Homo sapiens); experiment: Inhibition of [3H]ATRA-Hl60 binding to Retinoic acid receptor beta relative to ATRA; how it was run: as §1

| Relative IC50 [1] | Relative EC30 [2] | Relative IC50 [3] | Relative EC30 [4] | Relative EC30 [5] | Relative EC30 [6] | Relative EC30 [7] | Relative EC30 [8] | Relative IC50 [9] | Relative IC50 [10] | Structure (SMILES) | ED30 (HL-60) |
| --- | --- | --- | --- | --- | --- | --- | --- | --- | --- | --- | --- |
| > 1000 nM | 15 nM | > 1000 nM | 88 nM | 1 nM | – | – | – | – | – | CC(C)c1cc(-c2ccc(-c3ccc(C(=O)O)cc3)[nH]2)nn1CC(F)(F)F | 0.62 nM |
| > 1000 nM | – | > 1000 nM | – | – | > 10000 nM | > 10000 nM | > 10000 nM | – | – | Cc1ccc(C)c(-n2nc(-c3ccc(-c4ccc(C(=O)O)cc4)[nH]3)cc2C(C)C)c1 | >10000 nM |
| – | 0.63 nM | – | 2.3 nM | 0.22 nM | – | – | – | 70 nM | 110 nM | CC(C)c1cc(-c2ccc(-c3ccc(C(=O)O)cc3)[nH]2)nn1C(C)(C)C | 0.05 nM |
| – | – | – | – | – | – | – | – | – | – | CC1=C(/C=C/C(C)=C/C=C/C(C)=C/C(=O)O)C(C)(C)CCC1 [TRETINOIN] | 1.5 nM |
| – | 1.8 nM | > 1000 nM | 14 nM | 0.19 nM | – | – | – | – | 660 nM | CC(C)c1cc(-c2ccc(-c3ccc(C(=O)O)cc3)[nH]2)nn1C(C)C | 0.27 nM |
